Experimental data published in ChEMBL document CHEMBL1142664, “Synthesis and biological evaluation of a new series of 2,3,5-substituted [1,2,4]-thiadiazoles as modulators of adenosine A1 receptors and their molecular mechanism of action” (J Med Chem, 2005).

Assays:
[1] = biological target: T1, Adenosine receptor A1 (Homo sapiens) (UniProt P30542); assay: Inhibition of [3H]CCPA binding to human Adenosine A1 receptor at 10e-6 M
T1 sequence (whole entry): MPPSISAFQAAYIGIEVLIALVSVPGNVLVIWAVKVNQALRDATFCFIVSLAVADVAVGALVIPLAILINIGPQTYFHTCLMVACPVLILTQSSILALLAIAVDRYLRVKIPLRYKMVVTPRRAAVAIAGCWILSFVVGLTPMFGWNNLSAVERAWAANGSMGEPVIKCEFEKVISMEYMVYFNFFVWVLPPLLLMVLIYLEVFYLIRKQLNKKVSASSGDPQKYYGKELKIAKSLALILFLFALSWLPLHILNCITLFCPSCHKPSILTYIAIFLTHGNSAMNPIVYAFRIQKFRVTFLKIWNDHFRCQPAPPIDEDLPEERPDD
Outline: (§1)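 Human A1 receptors expressed in CHO-cell membranes, incubated 60 min at 25 °C in 50 mM Tris-HCl (pH 7.4) with the compound at a fixed concentration. Conditions were [3H]CCPA ~1.0 nM with 20 µg protein, or [3H]DPCPX ~1.6 nM with 10 µg protein. Nonspecific binding was defined with 10 µM DPCPX, and samples were filtered and counted. Results are % specific binding remaining, as means of three experiments in duplicate.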

[2] = biological target: T1, Adenosine receptor A1 (Homo sapiens); assay: Inhibition of [3H]CCPA binding to human Adenosine A1 receptor at 10e-7 M; outline: as §1
[3] = biological target: T1, Adenosine receptor A1 (Homo sapiens); assay: Inhibition of [3H]DPCPX binding to human Adenosine A1 receptor at 10e-6 M; outline: as §1
[4] = biological target: T1, Adenosine receptor A1 (Homo sapiens); assay: Dissociation constant for [3H]-CCPA binding to Adenosine A1 receptor in the presence of compound
Outline: (§2)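 Kinetics on membranes (30 µg) from CHO cells expressing recombinant human A1 receptors, using [3H]CCPA at 1 nM, with or without compound. Association was started by adding membranes to the radioligand. For dissociation, membranes were preloaded with radioligand for 60 min at 25 °C, then 100 µM 8-cyclopentyltheophylline was added. Bound ligand was separated by GF/B filtration and counted by scintillation; t1/2 and rate constants were derived.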

[5] = biological target: T1, Adenosine receptor A1 (Homo sapiens); assay: Association constant for [3H]CCPA binding to Adenosine A1 receptor in the presence of compound; outline: as §2
[6] = biological target: T1, Adenosine receptor A1 (Homo sapiens); assay: Dissociation half life of [3H]CCPA binding to Adenosine A1 receptor; outline: as §2
[7] = biological target: T1, Adenosine receptor A1 (Homo sapiens); assay: Association half life for [3H]CCPA binding to Adenosine A1 receptor in the presence of compound; outline: as §2
[8] = biological target: T1, Adenosine receptor A1 (Homo sapiens); assay: Association half life for [3H]-CCPA binding to Adenosine A1 receptor in the presence of compound; outline: as §2
[9] = biological target: T1, Adenosine receptor A1 (Homo sapiens); assay: Dissociation half life for [3H]CCPA binding to Adenosine A1 receptor in the presence of compound; outline: as §2

| SMILES | Specific binding [1] [%] | Specific binding [2] [%] | Specific binding [3] [%] | Koff [4] [s⁻¹] | k on [5] [M⁻¹ s⁻¹] | T1/2 [6] [min] | T1/2 [7] [min] | T1/2 [8] [min] | T1/2 [9] [min] |
| --- | --- | --- | --- | --- | --- | --- | --- | --- | --- |
| CCC/N=c1/nc(-c2ccccc2)n(-c2ccccc2)s1 | 26 | 98 | 135 |  |  |  |  |  |  |
| CC/N=c1/nc(-c2ccccc2)n(-c2cccc(C)c2)s1 | 24 | 100 | 125 |  |  |  |  |  |  |
| Cc1cccc(-n2s/c(=N/CCCO)nc2-c2ccccc2)c1 | 29 | 97 | 142 |  |  |  |  |  |  |
| CC/N=c1/nc(-c2ccccc2)n(-c2ccccc2)s1 | 20 | 99 | 134 |  |  |  |  |  |  |
| C/N=c1/nc(-c2ccccc2)n(-c2cccc(C)c2)s1 | 23 | 96 | 132 |  |  |  |  |  |  |
| c1ccc(/N=c2/nc(-c3ccccc3)n(-c3ccccc3)s2)cc1 | 66 | 104 | 106 |  |  |  |  |  |  |
| CC(C)/N=c1/nc(-c2ccccc2)n(-c2ccccc2)s1 | 23 | 97 | 126 |  |  |  |  |  |  |
| CCCC/N=c1/nc(-c2ccccc2)n(-c2ccccc2)s1 | 27 | 101 | 126 |  |  |  |  |  |  |
| CCCC/N=c1/nc(-c2ccccc2)n(-c2cccc(C)c2)s1 | 36 | 99 | 114 |  |  |  |  |  |  |
| Cc1cccc(-n2s/c(=N\C(C)C)nc2-c2ccccc2)c1 | 29 | 100 | 121 |  |  |  |  |  |  |
| OCCC/N=c1/nc(-c2ccccc2)n(-c2ccccc2)s1 | 27 | 106 | 127 |  |  |  |  |  |  |
| Cc1cccc(-n2s/c(=N\c3ccccc3)nc2-c2ccccc2)c1 | 89 | 96 | 107 |  |  |  |  |  |  |
| Cc1cccc(-n2s/c(=N\Cc3ccccc3)nc2-c2ccccc2)c1 | 66 | 99 | 116 |  |  |  |  |  |  |
| c1ccc(-c2n/c(=N/C3CCCC3)sn2-c2ccccc2)cc1 | 25 | 100 | 123 | 0.000967 | 4.17e+06 | 12 | 2.9 |  |  |
| Cc1cccc(-n2s/c(=N/C3CCCC3)nc2-c2ccccc2)c1 | 35 | 96 | 101 |  |  |  |  |  |  |
| C/N=c1\nc(C2C=CC=CC2)n(C2C=CC=CC2)s1 (configuration not stated) | 16 | 97 | 122 | 0.000933 | 5.83e+06 |  |  | 2 | 12.4 |
| c1ccc(C/N=c2\nc(-c3ccccc3)n(-c3ccccc3)s2)cc1 | 43 | 101 | 124 |  |  |  |  |  |  |
| CCC/N=c1/nc(-c2ccccc2)n(-c2cccc(C)c2)s1 | 29 | 97 | 126 |  |  |  |  |  |  |
